Rev-erbA mod: modulators of human Rev-erb alpha DNA binding | AID 1259318 | 370,000 compounds, 0.79% hits | activity, % at 10 µM | Rev-erbα–FITC-DNA binding, fluorescence polarization, 90 min;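 active means activity above about 14%, limit read from the data; passing the limit was not always enough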
VLA-4 inh: inhibition in a human VLA-4 binding assay; P13612; VLA-4 expressing cells, ligand binding flow cytometry; inhibition, % (about 7 µM as worked out from the volumes in the protocol); 330,000 compounds, 0.2% hits; in the data active means inhibition above about 50%
NR2E3 ag-1: human photoreceptor-specific nuclear receptor agonism; inhibition of corepressor binding, % at 3.98 µM; 360,000 compounds, 0.35% hits; AID 602229; Q9Y5X4; CHO-S Gal4-NCOR/VP16-NR2E3 two-hybrid, luciferase;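 active means inhibition above the mean of all tested compounds plus 3 SD, cut at about 70% in these data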;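 further: higher means lower luciferase signal from less NR2E3 corepressor binding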
Target sequence (Q9Y5X4 whole entry, looked up, the tested form may be a part): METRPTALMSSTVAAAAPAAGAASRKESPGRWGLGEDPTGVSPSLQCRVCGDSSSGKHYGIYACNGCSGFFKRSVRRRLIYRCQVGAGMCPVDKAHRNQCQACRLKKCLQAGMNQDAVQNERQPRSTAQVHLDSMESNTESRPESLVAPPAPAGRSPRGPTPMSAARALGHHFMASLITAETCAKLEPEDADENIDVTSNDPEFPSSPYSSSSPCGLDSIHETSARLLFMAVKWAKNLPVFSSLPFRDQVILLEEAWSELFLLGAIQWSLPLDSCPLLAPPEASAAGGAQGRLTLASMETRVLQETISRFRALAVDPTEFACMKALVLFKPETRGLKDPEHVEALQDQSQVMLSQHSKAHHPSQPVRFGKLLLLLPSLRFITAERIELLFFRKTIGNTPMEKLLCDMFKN
PG9 binder: small molecules binding HIV-1 gp120 antibody PG9 | TR-FRET gp120-PG9 antibody binding | inhibition, % at 6.7 µM | 360,000 compounds, 0.43% hits; in the data active means inhibition above about 8.5%
NR2E3 ag-2: NR2E3 (human) agonism; GST-NR2E3/biotin-RetCOR TR-FRET, 1536-well; inhibition of corepressor binding, % at 4.78 µM; 320,000 compounds, 0.12% hits; AID 2300;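 active means percent inhibition above the cutoff of mean plus 3 SD of all tested compounds, set per screening campaign, cut at about 20% in these data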
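Material: NR2E3–RetCOR corepressor complex | Quantity: 1.35 nM GST-tagged NR2E3 final | Schedule: 5 h at 4 °C | Replication: Singlicate compound wells | Reagent: RetCOR corepressor, biotinylated, 7 nM | Controls: Biotin wells as high control, 0.6% DMSO wells as low control | Signal: TR-FRET, Eu(K)-anti-GST donor, streptavidin-D2 acceptor, ex 340, em 617/671 nm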
NR2E3 ag confirm: NR2E3 agonism confirmed in two-hybrid assay; shares compounds with NR2E3 ag-1; CHO-S mammalian two-hybrid NR2E3-NCOR, luciferase luminescence; inhibition, % at 3.98 µM; 2,300 compounds, 51% hits;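 active means average inhibition above a cutoff equal to the mean inhibition of all tested compounds plus one SD, cut at about 70% in these data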
VP16 counter: GAL4-VP16 reporter inhibition in NR2E3 agonist counterscreen; shares compounds with NR2E3 ag-1; CHO-S GAL4-VP16 luciferase reporter, luminescence; inhibition, % at 3.98 µM; 2,300 compounds, 29% hits; AID 624379;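 active means mean inhibition above a cutoff equal to the average over all tested compounds plus one standard deviation, cut at about 70% in these data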;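 further: luciferase from a UAS reporter driven by GAL4-VP16 transactivation; higher means less reporter light so more repression of VP16 activity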
A number is an active result. In the library only some 1.6% were active in any assay of this set; here they are far more common.

`COc1cccc2c1C(=O)c1c(O)c3c(c(O)c1C2=O)CC(O)(C(C)=O)CC3OC1CC(N(C)C)C(O)C(C)O1` (centres undefined) gave Rev-erbA mod inactive, NR2E3 ag-1 88.5, PG9 binder inactive, NR2E3 ag confirm 99.8 and VP16 counter inactive.
Screening CCN1CCN(C(=O)c2cc(COc3ccc4ncccc4c3)on2)CC1 returned Rev-erbA mod inactive, VLA-4 inh inactive, NR2E3 ag-1 inactive, PG9 binder inactive and NR2E3 ag-2 inactive.
Screening Cc1ccc(-n2nc3c(=O)n(C(C)C(=O)NCCCc4ccccc4)nc(C)c3c2C)cc1 (centres undefined) returned Rev-erbA mod inactive, VLA-4 inh inactive, NR2E3 ag-1 inactive, PG9 binder inactive, NR2E3 ag-2 inactive, NR2E3 ag confirm inactive and VP16 counter inactive.
Cc1nc(SCc2nc3ccccc3[nH]2)c2oc3ccccc3c2n1 was read as Rev-erbA mod inactive, VLA-4 inh inactive, NR2E3 ag-1 inactive, PG9 binder inactive and NR2E3 ag-2 inactive.
CCOc1cc2[nH]c(=S)n(CCCC(=O)NCc3ccco3)c(=O)c2cc1OCC was read as Rev-erbA mod inactive, VLA-4 inh inactive, NR2E3 ag-1 inactive and NR2E3 ag-2 inactive.
Cc1nc2ccccc2c2c1CC(C(C)(Cl)Br)O2 (centres undefined) was read as Rev-erbA mod inactive, VLA-4 inh inactive, NR2E3 ag-1 inactive, PG9 binder inactive, NR2E3 ag-2 inactive, NR2E3 ag confirm 78.0 and VP16 counter inactive.
C=CCC1(CC=C)CCCN1C(=O)c1cc(COc2cncc(Cl)c2)on1 was read as Rev-erbA mod inactive, VLA-4 inh inactive, NR2E3 ag-1 89.6, PG9 binder inactive, NR2E3 ag-2 inactive, NR2E3 ag confirm 86.6 and VP16 counter inactive.
For Cc1c(C(C)C)c(=O)n(-c2ccc(S(=O)(=O)NC3CCCCC3)cc2)n1C the results were Rev-erbA mod inactive, VLA-4 inh inactive, NR2E3 ag-1 71.7, PG9 binder inactive, NR2E3 ag-2 inactive, NR2E3 ag confirm 87.0 and VP16 counter inactive.
Screening COc1ccc(NC(=O)c2sc3ncn(CC(=O)N4CCCCC4)c(=O)c3c2C)cc1OC returned Rev-erbA mod inactive, VLA-4 inh inactive, NR2E3 ag-1 inactive, PG9 binder inactive and NR2E3 ag-2 inactive.
CCOC(=O)C1CCCN(S(=O)(=O)c2ccc(S(=O)(=O)N(CC)CC)cc2)C1 (centres undefined) was read as Rev-erbA mod inactive, VLA-4 inh inactive, NR2E3 ag-1 83.7, PG9 binder inactive, NR2E3 ag-2 inactive, NR2E3 ag confirm 97.1 and VP16 counter 88.5.
For COc1cccc(C(=O)CSc2nnc(-c3cccs3)o2)c1 the results were Rev-erbA mod inactive, VLA-4 inh inactive, NR2E3 ag-1 inactive, PG9 binder inactive and NR2E3 ag-2 inactive.
CC#CC#Cc1cccc(=O)o1 was read as Rev-erbA mod inactive, VLA-4 inh inactive, NR2E3 ag-1 inactive, PG9 binder inactive and NR2E3 ag-2 inactive.
NC(=O)c1ccc(O)c2ncccc12 was read as Rev-erbA mod inactive.
For Cc1cc(C)n2c(NC3CCCCC3)c(-c3ccccn3)nc2n1 the results were Rev-erbA mod inactive, NR2E3 ag-1 inactive and PG9 binder inactive.
Screening COc1ccccc1C(=O)NNC(=O)c1cccc(Br)c1 returned Rev-erbA mod inactive, VLA-4 inh inactive, NR2E3 ag-1 inactive, PG9 binder inactive and NR2E3 ag-2 inactive.
`CCCCNC(=O)c1ccccc1SCC(=O)NC1CCCCCCC1` gave Rev-erbA mod inactive, VLA-4 inh inactive, NR2E3 ag-1 inactive, PG9 binder inactive and NR2E3 ag-2 inactive.
`O=C(Nc1nnc(SCc2ccc(F)cc2)s1)c1ccccn1` gave Rev-erbA mod inactive, NR2E3 ag-1 inactive, PG9 binder inactive, NR2E3 ag confirm inactive and VP16 counter inactive.
Screening O=C(C1CC1)N1CCc2cc(Br)cc(S(=O)(=O)N3CCN(c4ccccn4)CC3)c21 returned Rev-erbA mod inactive, VLA-4 inh inactive, NR2E3 ag-1 86.7, PG9 binder inactive, NR2E3 ag-2 inactive, NR2E3 ag confirm 90.0 and VP16 counter inactive.

High-throughput results deposited in PubChem by several laboratories.
